Drawing on ChEMBL document CHEMBL5653631, “A Potent and Selective ULK1 Inhibitor Suppresses Autophagy and Sensitizes Cancer Cells to Nutrient Stress” (iScience, 2018), this text covers fold change (FC) and inhibition for three compounds.

Assay [1] addresses T1, cGMP-dependent protein kinase 1 (Homo sapiens) (UniProt Q13976).
T1 sequence (whole entry): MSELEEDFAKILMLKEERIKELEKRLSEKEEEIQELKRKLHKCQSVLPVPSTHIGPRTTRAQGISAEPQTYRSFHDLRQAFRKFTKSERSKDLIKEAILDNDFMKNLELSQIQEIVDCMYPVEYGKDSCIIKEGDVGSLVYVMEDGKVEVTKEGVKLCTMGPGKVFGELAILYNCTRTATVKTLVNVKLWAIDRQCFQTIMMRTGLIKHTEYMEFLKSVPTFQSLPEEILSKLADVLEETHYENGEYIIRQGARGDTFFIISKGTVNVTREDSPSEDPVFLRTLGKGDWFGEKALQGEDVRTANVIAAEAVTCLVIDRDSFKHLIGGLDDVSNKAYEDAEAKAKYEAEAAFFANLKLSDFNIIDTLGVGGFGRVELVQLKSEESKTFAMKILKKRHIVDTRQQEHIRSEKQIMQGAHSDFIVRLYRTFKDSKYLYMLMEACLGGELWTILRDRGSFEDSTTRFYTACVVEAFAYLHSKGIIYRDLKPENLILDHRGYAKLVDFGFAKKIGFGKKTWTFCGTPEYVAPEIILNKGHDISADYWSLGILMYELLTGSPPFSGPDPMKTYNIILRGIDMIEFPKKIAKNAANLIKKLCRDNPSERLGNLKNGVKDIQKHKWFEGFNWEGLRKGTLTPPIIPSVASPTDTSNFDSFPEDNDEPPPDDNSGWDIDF
As to the kind of experiment: Inhibition of human recombinant PKG1 at 15 nM related to control ULK1.

Assay [2] deals with T2, Inhibitor of nuclear factor kappa-B kinase subunit alpha (Homo sapiens) (UniProt O15111).
T2 sequence (whole entry): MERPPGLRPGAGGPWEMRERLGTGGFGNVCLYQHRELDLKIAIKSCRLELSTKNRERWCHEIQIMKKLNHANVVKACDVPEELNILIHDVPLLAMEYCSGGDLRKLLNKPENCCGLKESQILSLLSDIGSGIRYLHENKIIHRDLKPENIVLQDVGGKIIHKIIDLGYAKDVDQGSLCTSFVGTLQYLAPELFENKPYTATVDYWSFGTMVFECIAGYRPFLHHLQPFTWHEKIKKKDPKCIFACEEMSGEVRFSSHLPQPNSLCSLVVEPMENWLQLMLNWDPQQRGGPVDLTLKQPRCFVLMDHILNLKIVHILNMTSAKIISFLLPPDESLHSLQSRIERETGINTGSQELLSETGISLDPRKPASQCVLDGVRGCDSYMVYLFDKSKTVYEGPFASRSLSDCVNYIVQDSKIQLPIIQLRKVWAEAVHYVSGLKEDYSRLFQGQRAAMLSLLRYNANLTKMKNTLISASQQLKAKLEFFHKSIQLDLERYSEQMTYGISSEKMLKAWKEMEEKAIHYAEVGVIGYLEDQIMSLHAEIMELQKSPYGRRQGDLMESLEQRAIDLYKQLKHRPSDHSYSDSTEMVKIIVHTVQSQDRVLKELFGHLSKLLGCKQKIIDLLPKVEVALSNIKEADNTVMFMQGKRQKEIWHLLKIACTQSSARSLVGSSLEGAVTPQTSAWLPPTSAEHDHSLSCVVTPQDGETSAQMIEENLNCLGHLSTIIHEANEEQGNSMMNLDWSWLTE
Kind of assay: Inhibition of human recombinant IKKa at 15 nM in presence of ATP by radiometric assay relative to control.

For assay [3], the target named is T3, Mitogen-activated protein kinase 12 (Homo sapiens) (UniProt P53778).
T3 sequence (whole entry): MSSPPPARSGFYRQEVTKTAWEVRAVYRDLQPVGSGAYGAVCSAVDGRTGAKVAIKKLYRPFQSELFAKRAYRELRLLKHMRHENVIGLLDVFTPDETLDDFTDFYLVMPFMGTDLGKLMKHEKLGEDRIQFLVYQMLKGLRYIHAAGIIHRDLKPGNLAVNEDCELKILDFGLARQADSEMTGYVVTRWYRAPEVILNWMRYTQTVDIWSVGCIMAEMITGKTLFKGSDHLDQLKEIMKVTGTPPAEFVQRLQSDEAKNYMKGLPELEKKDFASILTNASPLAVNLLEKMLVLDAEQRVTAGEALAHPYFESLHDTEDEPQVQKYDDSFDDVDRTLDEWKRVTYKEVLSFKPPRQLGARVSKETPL
Kind of assay: Inhibition of human recombinant p38gamma at 15 nM related to control ULK1.

Assay [4] has as its target Tyrosine-protein kinase receptor UFO (Homo sapiens) (UniProt P30530). As to the kind of experiment: Inhibition of human recombinant AXL at 40 nM related to control ULK1. In short, it runs like this:
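Radiometric activity assays in a panel of 327 human recombinant kinases, each run in duplicate at one inhibitor concentration. Activity remaining is expressed as percent of vehicle control, and percent inhibition is calculated as 100% minus percent activity remaining.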

Assay [5] addresses Epidermal growth factor receptor (Homo sapiens) (UniProt P00533). Kind of assay: Inhibition of human recombinant EGFR at 40 nM in presence of ATP by radiometric assay relative to control.
For assay [6], the target named is T4, Dual specificity tyrosine-phosphorylation-regulated kinase 2 (Homo sapiens) (UniProt Q92630).
T4 sequence (whole entry): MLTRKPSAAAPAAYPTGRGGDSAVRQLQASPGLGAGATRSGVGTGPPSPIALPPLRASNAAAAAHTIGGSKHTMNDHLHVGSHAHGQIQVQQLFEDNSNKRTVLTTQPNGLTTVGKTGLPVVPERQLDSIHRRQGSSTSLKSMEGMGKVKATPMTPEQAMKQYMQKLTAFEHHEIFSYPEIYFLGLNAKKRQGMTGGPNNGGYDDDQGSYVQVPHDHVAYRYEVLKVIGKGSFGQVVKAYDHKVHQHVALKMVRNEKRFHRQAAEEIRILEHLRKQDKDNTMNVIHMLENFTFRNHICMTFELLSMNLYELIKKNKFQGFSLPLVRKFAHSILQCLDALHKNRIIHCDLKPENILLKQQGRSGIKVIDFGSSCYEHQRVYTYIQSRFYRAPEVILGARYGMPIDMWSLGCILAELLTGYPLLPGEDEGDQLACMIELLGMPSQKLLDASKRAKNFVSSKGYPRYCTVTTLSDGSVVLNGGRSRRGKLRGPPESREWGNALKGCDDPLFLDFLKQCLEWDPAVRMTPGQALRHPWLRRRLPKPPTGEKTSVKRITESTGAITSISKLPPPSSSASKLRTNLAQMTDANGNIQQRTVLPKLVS
As to the kind of experiment: Inhibition of human recombinant DYRK2 at 500 nM related to control ULK1.

The target in assay [7] is Cyclin-dependent kinase-like 1 (Homo sapiens) (UniProt Q00532). Kind of assay: Inhibition of human recombinant CDKL1 at 500 nM related to control ULK1.
Chain of Cyclin-dependent kinase-like 1 (Homo sapiens) (Q00532 whole entry): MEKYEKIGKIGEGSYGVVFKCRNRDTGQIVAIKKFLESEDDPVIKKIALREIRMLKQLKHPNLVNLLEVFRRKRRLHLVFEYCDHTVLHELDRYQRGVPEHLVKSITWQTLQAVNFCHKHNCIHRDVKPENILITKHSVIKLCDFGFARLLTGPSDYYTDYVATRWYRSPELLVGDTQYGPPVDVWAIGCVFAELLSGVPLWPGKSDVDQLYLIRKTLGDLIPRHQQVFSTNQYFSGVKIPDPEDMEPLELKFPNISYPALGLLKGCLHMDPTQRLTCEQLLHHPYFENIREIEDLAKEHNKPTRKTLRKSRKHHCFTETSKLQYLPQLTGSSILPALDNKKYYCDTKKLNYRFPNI
In assay [8] the target is Wee1-like protein kinase (Homo sapiens) (UniProt P30291). As to the kind of experiment: Inhibition of human recombinant Wee1 at 500 nM related to control ULK1.
Chain of Wee1-like protein kinase (Homo sapiens) (P30291 whole entry, looked up): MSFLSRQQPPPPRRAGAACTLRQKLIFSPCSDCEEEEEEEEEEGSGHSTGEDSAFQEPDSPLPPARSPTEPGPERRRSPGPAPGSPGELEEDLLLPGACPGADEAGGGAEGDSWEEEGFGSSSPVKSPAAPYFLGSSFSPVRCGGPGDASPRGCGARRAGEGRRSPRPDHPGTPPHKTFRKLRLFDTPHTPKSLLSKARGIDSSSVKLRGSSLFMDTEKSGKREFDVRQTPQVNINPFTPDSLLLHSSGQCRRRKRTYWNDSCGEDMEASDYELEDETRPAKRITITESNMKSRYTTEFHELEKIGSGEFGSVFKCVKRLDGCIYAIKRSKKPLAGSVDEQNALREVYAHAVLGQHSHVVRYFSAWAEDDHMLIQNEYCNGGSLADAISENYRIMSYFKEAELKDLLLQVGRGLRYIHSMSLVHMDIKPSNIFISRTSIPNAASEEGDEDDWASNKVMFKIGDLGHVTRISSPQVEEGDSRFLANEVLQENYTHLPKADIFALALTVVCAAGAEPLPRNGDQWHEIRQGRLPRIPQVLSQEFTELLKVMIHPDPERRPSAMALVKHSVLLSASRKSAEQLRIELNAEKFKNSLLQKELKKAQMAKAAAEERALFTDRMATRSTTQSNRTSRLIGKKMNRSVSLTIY
The target in assay [9] is Serine/threonine-protein kinase PAK 1 (Homo sapiens) (UniProt Q13153). Kind of assay: Inhibition of human recombinant PAK1 at 500 nM related to control ULK1.
Chain of Serine/threonine-protein kinase PAK 1 (Homo sapiens) (Q13153 whole entry, looked up): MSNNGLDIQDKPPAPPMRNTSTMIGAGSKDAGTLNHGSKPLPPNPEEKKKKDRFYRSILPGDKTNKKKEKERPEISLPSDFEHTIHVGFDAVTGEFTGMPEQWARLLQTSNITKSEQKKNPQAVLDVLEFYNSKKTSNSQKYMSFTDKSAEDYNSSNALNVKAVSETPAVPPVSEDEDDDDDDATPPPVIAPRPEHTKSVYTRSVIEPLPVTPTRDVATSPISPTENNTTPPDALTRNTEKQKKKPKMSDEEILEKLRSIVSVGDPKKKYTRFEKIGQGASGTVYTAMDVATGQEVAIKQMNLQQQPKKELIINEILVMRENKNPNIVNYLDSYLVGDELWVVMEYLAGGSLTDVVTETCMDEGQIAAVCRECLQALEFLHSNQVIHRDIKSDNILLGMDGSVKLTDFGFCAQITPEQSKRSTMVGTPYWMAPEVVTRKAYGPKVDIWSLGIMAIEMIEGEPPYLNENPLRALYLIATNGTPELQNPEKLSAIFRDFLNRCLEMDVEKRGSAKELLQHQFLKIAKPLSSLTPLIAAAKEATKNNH

Chain of Epidermal growth factor receptor (Homo sapiens) (P00533 whole entry): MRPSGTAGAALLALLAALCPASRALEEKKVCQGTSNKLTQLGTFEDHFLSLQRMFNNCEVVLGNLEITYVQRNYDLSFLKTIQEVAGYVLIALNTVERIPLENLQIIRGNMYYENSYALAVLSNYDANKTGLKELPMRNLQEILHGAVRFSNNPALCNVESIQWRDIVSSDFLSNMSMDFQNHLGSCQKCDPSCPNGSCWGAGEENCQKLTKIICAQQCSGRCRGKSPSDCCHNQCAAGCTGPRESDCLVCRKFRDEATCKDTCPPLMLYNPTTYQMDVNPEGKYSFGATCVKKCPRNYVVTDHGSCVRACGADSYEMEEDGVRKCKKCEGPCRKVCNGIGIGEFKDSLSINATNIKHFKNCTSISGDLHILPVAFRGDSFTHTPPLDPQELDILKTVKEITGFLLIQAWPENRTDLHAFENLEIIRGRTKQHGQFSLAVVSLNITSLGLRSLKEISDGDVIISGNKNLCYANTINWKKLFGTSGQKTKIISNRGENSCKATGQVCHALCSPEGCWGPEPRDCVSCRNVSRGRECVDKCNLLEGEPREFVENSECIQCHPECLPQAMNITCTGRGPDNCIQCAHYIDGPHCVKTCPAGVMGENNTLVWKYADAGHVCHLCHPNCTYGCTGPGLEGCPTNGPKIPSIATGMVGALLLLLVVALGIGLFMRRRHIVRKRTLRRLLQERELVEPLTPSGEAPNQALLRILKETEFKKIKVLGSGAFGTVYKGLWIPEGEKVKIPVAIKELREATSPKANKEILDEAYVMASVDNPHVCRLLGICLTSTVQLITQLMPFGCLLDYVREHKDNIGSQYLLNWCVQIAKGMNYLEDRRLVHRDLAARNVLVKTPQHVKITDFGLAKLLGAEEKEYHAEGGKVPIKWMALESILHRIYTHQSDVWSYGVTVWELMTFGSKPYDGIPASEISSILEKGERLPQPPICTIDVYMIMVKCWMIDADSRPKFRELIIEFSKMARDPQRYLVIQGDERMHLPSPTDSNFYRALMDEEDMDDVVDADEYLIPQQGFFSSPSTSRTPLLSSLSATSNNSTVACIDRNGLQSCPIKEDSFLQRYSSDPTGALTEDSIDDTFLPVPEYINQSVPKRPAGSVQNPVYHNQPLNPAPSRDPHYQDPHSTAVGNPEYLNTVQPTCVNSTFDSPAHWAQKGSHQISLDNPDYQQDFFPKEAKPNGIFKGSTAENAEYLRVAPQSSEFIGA
Chain of Tyrosine-protein kinase receptor UFO (Homo sapiens) (P30530 whole entry): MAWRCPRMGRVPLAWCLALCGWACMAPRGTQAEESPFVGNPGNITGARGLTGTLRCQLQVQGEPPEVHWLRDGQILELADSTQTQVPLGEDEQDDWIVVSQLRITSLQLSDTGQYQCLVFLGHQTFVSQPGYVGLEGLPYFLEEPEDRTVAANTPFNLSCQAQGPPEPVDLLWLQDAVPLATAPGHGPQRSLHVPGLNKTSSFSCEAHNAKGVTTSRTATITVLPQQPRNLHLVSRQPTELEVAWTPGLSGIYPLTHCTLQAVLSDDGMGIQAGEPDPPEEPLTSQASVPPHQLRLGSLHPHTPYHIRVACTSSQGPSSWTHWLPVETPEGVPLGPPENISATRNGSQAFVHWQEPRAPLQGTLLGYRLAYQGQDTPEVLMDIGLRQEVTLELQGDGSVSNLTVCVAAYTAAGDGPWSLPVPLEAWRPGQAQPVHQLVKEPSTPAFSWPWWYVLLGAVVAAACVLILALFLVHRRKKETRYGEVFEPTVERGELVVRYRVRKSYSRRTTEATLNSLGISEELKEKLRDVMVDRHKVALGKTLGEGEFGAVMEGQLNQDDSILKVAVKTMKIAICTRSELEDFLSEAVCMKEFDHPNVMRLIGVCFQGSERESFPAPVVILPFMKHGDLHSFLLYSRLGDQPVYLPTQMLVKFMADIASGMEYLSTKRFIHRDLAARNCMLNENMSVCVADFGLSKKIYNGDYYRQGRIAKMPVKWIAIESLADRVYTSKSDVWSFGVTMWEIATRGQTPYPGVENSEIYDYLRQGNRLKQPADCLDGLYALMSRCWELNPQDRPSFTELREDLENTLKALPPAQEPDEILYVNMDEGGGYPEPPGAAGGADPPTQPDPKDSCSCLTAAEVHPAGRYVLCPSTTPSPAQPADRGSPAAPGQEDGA

The term inhibition denotes the relative decrease from the control value, in per cent. In the case of `CC(C)[C@H](NC(=O)c1cc(-c2cnn3cc(-c4ccc(OCCN5CCCCC5)cc4)cnc23)cs1)C(F)(F)F`, the fold change (FC) in assay [1] was found to be 0; in assay [3] it was 0.06. The inhibition in assay [2] was determined as 1%.
Consider `O=C(N[C@@H](C1CC1)C(F)(F)F)c1cc(-c2cnn3cc(-c4ccc(F)cc4)cnc23)cs1`, for which, in assay [4], the fold change (FC) was found to be 0.07. For the same compound, the inhibition in assay [5] was found to be 0%.
Take `CNC(=O)c1ccccc1Oc1nc(Nc2cc(OC)c(OC)c(OC)c2)ncc1Br`: the fold change (FC) worked out at 0 in assay [6], 0 in assay [7], 0.22 in [8] and 0.27 in assay [9].
